Measurements taken from the M2OR odorant receptor database.

Key:
Conditions in all cases: stereoisomer not certain
UniProt Q8VGC6 = molecular target: T1, UniProt Q8VGC6
T1 sequence (whole entry): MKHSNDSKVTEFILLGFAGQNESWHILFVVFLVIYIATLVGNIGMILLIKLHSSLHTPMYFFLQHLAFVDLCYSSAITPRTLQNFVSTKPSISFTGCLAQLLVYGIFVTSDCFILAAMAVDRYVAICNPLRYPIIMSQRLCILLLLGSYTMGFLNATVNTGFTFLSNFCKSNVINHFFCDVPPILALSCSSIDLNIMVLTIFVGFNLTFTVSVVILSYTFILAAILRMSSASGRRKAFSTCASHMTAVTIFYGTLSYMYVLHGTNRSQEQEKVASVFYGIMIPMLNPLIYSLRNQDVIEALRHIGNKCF
Method in brief: (§1)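 Each entry records the cell line, G-protein, co-transfected protein and tags used. Methods varied with the source, often transient luciferase assays in mammalian cell lines. A receptor–molecule pair is called responsive (active) if the original authors judged its signal statistically different from baseline and non-responsive (inactive) otherwise.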

UniProt Q8VGD7 = molecular target: T2, UniProt Q8VGD7
T2 sequence (whole entry): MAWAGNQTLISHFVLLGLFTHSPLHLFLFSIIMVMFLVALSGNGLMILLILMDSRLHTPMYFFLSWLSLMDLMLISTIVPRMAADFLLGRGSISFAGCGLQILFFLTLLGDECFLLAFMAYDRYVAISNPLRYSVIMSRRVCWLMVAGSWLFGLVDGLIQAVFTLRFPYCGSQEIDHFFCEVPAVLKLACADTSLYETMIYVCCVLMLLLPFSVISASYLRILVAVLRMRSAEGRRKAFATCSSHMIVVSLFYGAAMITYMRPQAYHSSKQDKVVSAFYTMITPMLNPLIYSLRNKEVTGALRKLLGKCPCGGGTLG
Method in brief: as §1

UniProt Q8VGH1 = molecular target: T3, UniProt Q8VGH1
T3 sequence (whole entry): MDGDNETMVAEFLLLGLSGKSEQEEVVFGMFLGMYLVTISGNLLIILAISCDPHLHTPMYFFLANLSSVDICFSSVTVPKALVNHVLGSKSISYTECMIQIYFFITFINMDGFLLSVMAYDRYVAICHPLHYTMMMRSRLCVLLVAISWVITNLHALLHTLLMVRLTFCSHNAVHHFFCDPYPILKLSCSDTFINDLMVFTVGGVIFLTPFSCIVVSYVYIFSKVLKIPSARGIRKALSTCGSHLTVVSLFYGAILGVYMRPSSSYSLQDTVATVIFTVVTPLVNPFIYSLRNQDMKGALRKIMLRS
Method in brief: as §1

UniProt Q8VGJ1 = molecular target: T4, UniProt Q8VGJ1
T4 sequence (whole entry): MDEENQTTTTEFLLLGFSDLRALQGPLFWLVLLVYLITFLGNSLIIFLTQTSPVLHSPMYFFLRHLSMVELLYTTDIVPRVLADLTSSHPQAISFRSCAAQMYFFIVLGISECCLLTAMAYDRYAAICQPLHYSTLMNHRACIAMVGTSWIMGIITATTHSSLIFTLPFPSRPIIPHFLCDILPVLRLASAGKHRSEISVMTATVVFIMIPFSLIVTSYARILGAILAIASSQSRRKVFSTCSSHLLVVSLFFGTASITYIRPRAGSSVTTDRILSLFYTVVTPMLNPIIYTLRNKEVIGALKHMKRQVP
Method in brief: as §1

UniProt Q8VGJ5 = molecular target: T5, UniProt Q8VGJ5
T5 sequence (whole entry): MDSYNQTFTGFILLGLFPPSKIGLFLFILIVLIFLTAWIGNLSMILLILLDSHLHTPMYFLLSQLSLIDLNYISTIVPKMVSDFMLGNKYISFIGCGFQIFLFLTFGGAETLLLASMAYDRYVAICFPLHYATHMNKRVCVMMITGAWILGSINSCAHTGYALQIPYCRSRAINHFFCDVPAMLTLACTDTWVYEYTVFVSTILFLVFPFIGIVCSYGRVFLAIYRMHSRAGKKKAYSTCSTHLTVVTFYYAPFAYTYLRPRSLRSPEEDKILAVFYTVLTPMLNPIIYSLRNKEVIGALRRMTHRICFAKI
Method in brief: as §1

UniProt Q8VGL0 = molecular target: T6, UniProt Q8VGL0
T6 sequence (whole entry): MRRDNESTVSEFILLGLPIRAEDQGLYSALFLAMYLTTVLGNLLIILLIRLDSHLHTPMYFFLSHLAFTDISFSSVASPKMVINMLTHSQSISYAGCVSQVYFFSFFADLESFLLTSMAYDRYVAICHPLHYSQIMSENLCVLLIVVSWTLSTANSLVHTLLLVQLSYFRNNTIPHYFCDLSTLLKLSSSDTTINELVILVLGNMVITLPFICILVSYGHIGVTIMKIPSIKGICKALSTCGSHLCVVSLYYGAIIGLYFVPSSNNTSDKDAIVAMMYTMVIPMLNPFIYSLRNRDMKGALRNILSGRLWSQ
Method in brief: as §1

UniProt Q8VGL7 = molecular target: T7, UniProt Q8VGL7
T7 sequence (whole entry): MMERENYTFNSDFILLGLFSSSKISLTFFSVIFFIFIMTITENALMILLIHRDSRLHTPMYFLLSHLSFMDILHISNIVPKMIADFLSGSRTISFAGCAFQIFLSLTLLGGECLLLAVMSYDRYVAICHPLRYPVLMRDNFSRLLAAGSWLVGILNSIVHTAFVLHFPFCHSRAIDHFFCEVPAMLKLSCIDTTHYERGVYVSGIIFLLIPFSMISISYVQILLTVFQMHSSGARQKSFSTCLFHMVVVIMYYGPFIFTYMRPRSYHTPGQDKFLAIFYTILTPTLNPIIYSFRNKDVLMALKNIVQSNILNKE
Method in brief: as §1

UniProt Q8VGM2 = molecular target: T8, UniProt Q8VGM2
T8 sequence (whole entry): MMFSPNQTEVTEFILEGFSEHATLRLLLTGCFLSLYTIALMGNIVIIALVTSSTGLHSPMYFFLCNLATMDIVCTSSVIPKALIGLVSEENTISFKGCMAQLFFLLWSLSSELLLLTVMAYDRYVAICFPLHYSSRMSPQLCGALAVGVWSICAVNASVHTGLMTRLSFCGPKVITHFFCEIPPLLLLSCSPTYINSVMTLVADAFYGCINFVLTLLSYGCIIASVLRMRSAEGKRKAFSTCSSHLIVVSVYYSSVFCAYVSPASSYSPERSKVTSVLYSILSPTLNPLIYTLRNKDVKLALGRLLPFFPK
Method in brief: as §1

UniProt Q8VGP6 = molecular target: T9, UniProt Q8VGP6
T9 sequence (whole entry): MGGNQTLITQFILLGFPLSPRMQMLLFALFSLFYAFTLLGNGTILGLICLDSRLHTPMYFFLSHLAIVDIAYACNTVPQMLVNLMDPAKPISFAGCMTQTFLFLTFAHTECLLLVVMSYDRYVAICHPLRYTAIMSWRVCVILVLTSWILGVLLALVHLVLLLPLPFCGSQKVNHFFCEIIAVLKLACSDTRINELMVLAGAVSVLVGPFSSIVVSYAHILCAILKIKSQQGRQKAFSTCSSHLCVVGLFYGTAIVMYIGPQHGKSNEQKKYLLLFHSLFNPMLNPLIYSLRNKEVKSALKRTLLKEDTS
Method in brief: as §1

UniProt Q8VGQ3 = molecular target: T10, UniProt Q8VGQ3
T10 sequence (whole entry): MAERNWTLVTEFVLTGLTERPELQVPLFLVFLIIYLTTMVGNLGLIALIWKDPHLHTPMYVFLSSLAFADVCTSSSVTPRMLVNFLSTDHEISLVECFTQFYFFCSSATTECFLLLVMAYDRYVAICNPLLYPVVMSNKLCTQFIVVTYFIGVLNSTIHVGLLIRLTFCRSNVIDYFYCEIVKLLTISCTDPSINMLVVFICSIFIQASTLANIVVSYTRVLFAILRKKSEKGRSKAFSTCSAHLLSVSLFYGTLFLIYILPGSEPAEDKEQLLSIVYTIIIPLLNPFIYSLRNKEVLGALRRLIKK
Method in brief: as §1

UniProt Q8VGT4 = molecular target: T11, UniProt Q8VGT4
T11 sequence (whole entry): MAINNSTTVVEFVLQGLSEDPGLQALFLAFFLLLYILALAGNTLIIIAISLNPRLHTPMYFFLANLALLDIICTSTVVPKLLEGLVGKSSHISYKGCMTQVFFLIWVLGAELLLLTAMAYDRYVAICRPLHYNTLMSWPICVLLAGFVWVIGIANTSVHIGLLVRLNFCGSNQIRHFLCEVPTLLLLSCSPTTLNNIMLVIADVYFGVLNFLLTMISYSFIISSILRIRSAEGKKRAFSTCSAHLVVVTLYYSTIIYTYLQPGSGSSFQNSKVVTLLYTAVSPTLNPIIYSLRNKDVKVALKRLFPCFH
Method in brief: as §1

UniProt Q8VGV1 = molecular target: T12, UniProt Q8VGV1
T12 sequence (whole entry): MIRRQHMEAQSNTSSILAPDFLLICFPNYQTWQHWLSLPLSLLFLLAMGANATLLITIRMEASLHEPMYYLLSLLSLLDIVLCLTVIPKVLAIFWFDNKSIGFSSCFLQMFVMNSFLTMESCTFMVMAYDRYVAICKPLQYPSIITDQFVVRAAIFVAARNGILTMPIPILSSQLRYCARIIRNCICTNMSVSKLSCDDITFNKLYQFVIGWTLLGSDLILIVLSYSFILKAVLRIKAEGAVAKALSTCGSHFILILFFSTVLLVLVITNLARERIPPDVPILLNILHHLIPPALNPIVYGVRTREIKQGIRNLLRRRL
Method in brief: as §1

UniProt Q8VGW5 = molecular target: T13, UniProt Q8VGW5
T13 sequence (whole entry): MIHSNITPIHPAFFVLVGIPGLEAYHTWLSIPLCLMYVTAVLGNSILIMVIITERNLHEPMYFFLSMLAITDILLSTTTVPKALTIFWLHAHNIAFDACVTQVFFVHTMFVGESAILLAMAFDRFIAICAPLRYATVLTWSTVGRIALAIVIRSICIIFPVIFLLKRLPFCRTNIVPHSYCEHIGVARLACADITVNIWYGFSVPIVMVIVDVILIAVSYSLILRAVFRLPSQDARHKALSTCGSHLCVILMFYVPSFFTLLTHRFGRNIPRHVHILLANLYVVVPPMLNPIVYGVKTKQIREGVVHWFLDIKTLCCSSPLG
Method in brief: as §1

UniProt Q8VGX5 = molecular target: T14, UniProt Q8VGX5
T14 sequence (whole entry): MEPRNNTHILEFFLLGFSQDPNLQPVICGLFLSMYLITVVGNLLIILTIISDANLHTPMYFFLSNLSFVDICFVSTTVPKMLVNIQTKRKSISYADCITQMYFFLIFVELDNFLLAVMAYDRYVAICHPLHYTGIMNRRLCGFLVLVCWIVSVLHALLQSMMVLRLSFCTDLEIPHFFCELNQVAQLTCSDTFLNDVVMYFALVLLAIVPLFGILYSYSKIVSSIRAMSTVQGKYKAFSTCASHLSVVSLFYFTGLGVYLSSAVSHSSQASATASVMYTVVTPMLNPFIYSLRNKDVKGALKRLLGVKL
Method in brief: as §1

UniProt Q8VGJ3 = molecular target: T15, UniProt Q8VGJ3
T15 sequence (whole entry): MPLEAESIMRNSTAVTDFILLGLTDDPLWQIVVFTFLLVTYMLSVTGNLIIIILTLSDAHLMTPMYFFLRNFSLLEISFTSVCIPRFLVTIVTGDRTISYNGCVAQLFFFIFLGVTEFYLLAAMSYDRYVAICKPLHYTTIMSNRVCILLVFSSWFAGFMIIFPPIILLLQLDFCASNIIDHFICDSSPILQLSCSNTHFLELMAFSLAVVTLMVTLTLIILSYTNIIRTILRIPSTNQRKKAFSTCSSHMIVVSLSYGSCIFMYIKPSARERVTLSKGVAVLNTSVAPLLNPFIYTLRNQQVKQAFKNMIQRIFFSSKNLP
Method in brief: as §1

UniProt Q8VGU3 = molecular target: T16, UniProt Q8VGU3
T16 sequence (whole entry): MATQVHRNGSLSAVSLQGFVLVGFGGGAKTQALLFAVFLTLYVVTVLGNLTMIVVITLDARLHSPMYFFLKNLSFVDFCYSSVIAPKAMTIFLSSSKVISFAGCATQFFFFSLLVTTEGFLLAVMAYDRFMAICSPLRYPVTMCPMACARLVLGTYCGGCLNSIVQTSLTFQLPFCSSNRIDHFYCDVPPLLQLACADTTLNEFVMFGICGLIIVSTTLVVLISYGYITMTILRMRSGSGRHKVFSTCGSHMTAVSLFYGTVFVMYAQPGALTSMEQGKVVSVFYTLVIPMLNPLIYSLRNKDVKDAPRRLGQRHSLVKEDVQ
Method in brief: as §1

UniProt Q8VGV7 = molecular target: T17, UniProt Q8VGV7
T17 sequence (whole entry): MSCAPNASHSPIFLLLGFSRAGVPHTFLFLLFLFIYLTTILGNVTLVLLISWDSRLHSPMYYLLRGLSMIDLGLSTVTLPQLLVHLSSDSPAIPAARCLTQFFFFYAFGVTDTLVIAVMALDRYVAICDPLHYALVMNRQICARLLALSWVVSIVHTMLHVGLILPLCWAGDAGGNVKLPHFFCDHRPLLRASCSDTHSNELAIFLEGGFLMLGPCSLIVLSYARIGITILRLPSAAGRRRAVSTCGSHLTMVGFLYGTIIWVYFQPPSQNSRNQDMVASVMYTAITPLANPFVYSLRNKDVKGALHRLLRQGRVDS
Method in brief: as §1

UniProt Q8VGX3 = molecular target: T18, UniProt Q8VGX3
T18 sequence (whole entry): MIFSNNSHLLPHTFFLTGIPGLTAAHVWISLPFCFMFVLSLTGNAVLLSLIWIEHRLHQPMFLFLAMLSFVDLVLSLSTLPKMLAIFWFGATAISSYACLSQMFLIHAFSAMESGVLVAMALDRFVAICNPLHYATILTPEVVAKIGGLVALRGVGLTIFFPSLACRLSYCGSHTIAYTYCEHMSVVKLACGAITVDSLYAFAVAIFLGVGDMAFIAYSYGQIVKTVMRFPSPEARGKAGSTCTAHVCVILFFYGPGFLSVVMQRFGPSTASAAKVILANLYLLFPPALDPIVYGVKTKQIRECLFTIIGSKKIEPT
Method in brief: as §1

Measured: odorant receptor agonist call

CCCC(C)=O
not listed: UniProt Q8VGJ3 | UniProt Q8VGU3 | UniProt Q8VGV7 | UniProt Q8VGX3
inactive: all other assays above

OCC=Cc1ccccc1
inactive: UniProt Q8VGC6 | UniProt Q8VGJ3 | UniProt Q8VGL0 | UniProt Q8VGU3 | UniProt Q8VGV7 | UniProt Q8VGX3 | UniProt Q8VGX5

CCCCOC(=O)C(C)OC(=O)CCC (centres undefined)
not listed: UniProt Q8VGW5 | UniProt Q8VGJ3 | UniProt Q8VGU3 | UniProt Q8VGV7 | UniProt Q8VGX3
inactive: all other assays above
